Reference: ChEMBL document CHEMBL4354820, “Optimizing Targeted Inhibitors of P-Glycoprotein Using Computational and Structure-Guided Approaches” (J Med Chem, 2019)

Tests used:
[1] = biological target: T1, ATP-dependent translocase ABCB1 (Homo sapiens, UniProt P08183); assay: Inhibition of P-gp overexpressed in human DU145-TxR cells assessed as increase in cellular accumulation of calcein AM at 2 uM pretreated followed by calcein AM addition by fluorescence imaging analysis; type: cell-based
Summary of the method: (§1)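 Confluent DU145TXR monolayers in phenol red-free RPMI 1640 given 2 μM inhibitor (DMSO vehicle) and 1 μg mL−1 calcein AM, either added together or after a 6 h inhibitor-only preincubation at 37 °C. Calcein fluorescence (ex 485 / em 535 nm) read over 60 min at 20 min intervals. Six replicates, at least two independent experiments.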

[2] = biological target: T1, ATP-dependent translocase ABCB1; assay: Reversal of P-gp mediated multidrug resistance in human DU145-TxR cells overexpressing P-gp assessed as potentiation of paclitaxel-induced cytotoxicity by measuring fold reduction paclitaxel IC50 at 7 uM after 48 hrs by MTT assay relative to paclitaxel alone; type: cell-based
Summary of the method: (§2)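 DU145TXR cells seeded at 3000 per well, 24 h later treated 48 h with paclitaxel alone or with 3, 5, 7 or 10 μM inhibitor in complete medium (DMSO vehicle). MTT 4 h, formazan dissolved in DMSO, A570 read, background subtracted, viability relative to DMSO. IC50 by four-parameter nonlinear fit; eight replicates, at least two experiments. Fold values compare paclitaxel alone or with parent inhibitor.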

[3] = biological target: T1, ATP-dependent translocase ABCB1; assay: Reversal of P-gp mediated multidrug resistance in human DU145-TxR cells overexpressing P-gp assessed as potentiation of paclitaxel-induced cytotoxicity by measuring fold reduction paclitaxel IC50 at 5 uM after 48 hrs by MTT assay relative to paclitaxel alone; type: cell-based; summary of the method: as §2
[4] = biological target: T1, ATP-dependent translocase ABCB1; assay: Reversal of P-gp mediated multidrug resistance in human DU145-TxR cells overexpressing P-gp assessed as potentiation of paclitaxel-induced cytotoxicity by measuring fold reduction paclitaxel IC50 at 3 uM after 48 hrs by MTT assay relative to paclitaxel alone; type: cell-based; summary of the method: as §2
[5] = biological target: T1, ATP-dependent translocase ABCB1; assay: Reversal of P-gp mediated multidrug resistance in human DU145-TxR cells overexpressing P-gp assessed as potentiation of paclitaxel-induced cytotoxicity by measuring fold reduction paclitaxel IC50 at 3 uM after 48 hrs by MTT assay relative to parent compound; type: cell-based; summary of the method: as §2
[6] = biological target: T1, ATP-dependent translocase ABCB1; assay: Reversal of P-gp mediated multidrug resistance in human DU145-TxR cells overexpressing P-gp assessed as potentiation of paclitaxel-induced cytotoxicity by measuring fold reduction paclitaxel IC50 at 10 uM after 48 hrs by MTT assay relative to paclitaxel alone; type: cell-based; summary of the method: as §2
[7] = biological target: T1, ATP-dependent translocase ABCB1; assay: Reversal of P-gp mediated multidrug resistance in human DU145-TxR cells overexpressing P-gp assessed as potentiation of paclitaxel-induced cytotoxicity by measuring fold reduction paclitaxel IC50 at 5 uM after 48 hrs by MTT assay relative to parent compound; type: cell-based; summary of the method: as §2
[8] = biological target: T1, ATP-dependent translocase ABCB1; assay: Reversal of P-gp mediated multidrug resistance in human DU145-TxR cells overexpressing P-gp assessed as potentiation of paclitaxel-induced cytotoxicity by measuring fold reduction paclitaxel IC50 at 7 uM after 48 hrs by MTT assay relative to parent compound; type: cell-based; summary of the method: as §2
[9] = biological target: T1, ATP-dependent translocase ABCB1; assay: Reversal of P-gp mediated multidrug resistance in human DU145-TxR cells overexpressing P-gp assessed as potentiation of paclitaxel-induced cytotoxicity by measuring fold reduction paclitaxel IC50 at 10 uM after 48 hrs by MTT assay relative to parent compound; type: cell-based; summary of the method: as §2
[10] = biological target: T1, ATP-dependent translocase ABCB1; assay: Inhibition of P-gp overexpressed in human DU145-TxR cells assessed as increase in cellular accumulation of calcein AM at 2 uM preincubated for 6 hrs followed by calcein AM addition by fluorescence imaging analysis; type: cell-based; summary of the method: as §1
[11] = biological target: T2, P-glycoprotein (ABCB1, mouse MDR3) ATPase (Mus musculus, UniProt P21447); assay: Inhibition of verampil-stimulated ATPase hydrolysis in recombinant mouse MDR3 expressed in Pichia pastoris measured after 30 mins in presence of NADH by coupled enzyme assay (reference value: 100 +/- 8 %); parameters: scale not given: the % may be the effect or the level left; conditions: recombinant mouse MDR3 (P-gp) expressed in Pichia pastoris
T2 sequence (P21447 whole entry): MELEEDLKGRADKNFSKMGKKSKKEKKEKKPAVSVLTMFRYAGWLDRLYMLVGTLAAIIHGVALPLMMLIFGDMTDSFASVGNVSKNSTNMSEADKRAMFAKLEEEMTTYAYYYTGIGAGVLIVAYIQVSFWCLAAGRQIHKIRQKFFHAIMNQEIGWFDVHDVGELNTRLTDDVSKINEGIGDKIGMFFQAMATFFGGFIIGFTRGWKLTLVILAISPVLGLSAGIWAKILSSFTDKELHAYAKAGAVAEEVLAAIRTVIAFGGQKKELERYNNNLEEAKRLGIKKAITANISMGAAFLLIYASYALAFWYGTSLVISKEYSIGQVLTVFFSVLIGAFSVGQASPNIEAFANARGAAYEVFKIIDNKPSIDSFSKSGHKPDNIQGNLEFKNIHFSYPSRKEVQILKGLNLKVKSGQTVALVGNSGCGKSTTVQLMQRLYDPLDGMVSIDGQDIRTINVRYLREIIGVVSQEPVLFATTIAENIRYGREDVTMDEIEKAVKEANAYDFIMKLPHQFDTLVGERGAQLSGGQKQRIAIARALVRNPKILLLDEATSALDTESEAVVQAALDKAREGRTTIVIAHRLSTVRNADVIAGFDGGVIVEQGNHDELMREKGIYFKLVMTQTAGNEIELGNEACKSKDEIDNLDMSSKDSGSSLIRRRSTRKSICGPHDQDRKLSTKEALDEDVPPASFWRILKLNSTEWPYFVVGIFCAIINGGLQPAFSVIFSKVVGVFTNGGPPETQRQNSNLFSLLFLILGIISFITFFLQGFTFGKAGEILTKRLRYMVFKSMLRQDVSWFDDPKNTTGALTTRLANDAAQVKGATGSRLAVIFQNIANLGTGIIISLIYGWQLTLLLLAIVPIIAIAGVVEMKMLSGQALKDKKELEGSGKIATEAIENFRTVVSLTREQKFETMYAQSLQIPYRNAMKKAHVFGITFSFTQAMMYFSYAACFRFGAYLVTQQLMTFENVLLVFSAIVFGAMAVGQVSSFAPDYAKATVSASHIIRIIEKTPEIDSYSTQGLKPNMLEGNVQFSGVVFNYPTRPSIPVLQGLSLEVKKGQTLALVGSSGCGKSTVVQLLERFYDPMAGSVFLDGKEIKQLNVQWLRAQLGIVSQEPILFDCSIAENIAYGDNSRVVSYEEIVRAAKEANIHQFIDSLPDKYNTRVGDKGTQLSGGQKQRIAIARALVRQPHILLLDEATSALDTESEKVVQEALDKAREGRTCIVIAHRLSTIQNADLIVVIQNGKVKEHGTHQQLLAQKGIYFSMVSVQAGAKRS

[12] = biological target: T2, P-glycoprotein (ABCB1, mouse MDR3) ATPase; assay: Effect on basal ATPase hydrolysis of recombinant mouse MDR3 expressed in Pichia pastoris measured after 30 mins in presence of NADH by coupled enzyme assay (reference value: 100 +/- 7 %); parameters: scale not given: the % may be the effect or the level left; conditions: recombinant mouse MDR3 (P-gp) expressed in Pichia pastoris, read-out: Activity
[13] = biological target: T1, ATP-dependent translocase ABCB1; assay: Ratio of inhibition of P-gp overexpressed in human DU145-TxR cells assessed as increase in intracellular compound accumulation after 2.5 hrs in presence of tariquidar by LC-MS/MS analysis to Inhibition of P-gp overexpressed in human DU145-TxR cells assessed as decrease in intracellular compound accumulation after 2.5 hrs in absence of tariquidar by LC-MS/MS analysis; type: cell-based
Summary of the method: (§3)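 P-gp-overexpressing DU145TXR cells exposed to test compounds with or without tariquidar. Intracellular compound measured by LC–MS/MS, with daunorubicin as a transported-substrate control. Ratio is accumulation with tariquidar divided by accumulation without.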

[14] = biological target: T3, P-glycoprotein (ABCB1, MDR1) ATPase (Homo sapiens, UniProt P08183); assay: Inhibition of verampil-stimulated ATPase hydrolysis in recombinant human MDR1 expressed in Pichia pastoris measured after 30 mins in presence of NADH by coupled enzyme assay (reference value: 100 +/- 6 %); parameters: scale not given: the % may be the effect or the level left; conditions: recombinant human MDR1 (P-gp) expressed in Pichia pastoris
T3 sequence (P08183 whole entry): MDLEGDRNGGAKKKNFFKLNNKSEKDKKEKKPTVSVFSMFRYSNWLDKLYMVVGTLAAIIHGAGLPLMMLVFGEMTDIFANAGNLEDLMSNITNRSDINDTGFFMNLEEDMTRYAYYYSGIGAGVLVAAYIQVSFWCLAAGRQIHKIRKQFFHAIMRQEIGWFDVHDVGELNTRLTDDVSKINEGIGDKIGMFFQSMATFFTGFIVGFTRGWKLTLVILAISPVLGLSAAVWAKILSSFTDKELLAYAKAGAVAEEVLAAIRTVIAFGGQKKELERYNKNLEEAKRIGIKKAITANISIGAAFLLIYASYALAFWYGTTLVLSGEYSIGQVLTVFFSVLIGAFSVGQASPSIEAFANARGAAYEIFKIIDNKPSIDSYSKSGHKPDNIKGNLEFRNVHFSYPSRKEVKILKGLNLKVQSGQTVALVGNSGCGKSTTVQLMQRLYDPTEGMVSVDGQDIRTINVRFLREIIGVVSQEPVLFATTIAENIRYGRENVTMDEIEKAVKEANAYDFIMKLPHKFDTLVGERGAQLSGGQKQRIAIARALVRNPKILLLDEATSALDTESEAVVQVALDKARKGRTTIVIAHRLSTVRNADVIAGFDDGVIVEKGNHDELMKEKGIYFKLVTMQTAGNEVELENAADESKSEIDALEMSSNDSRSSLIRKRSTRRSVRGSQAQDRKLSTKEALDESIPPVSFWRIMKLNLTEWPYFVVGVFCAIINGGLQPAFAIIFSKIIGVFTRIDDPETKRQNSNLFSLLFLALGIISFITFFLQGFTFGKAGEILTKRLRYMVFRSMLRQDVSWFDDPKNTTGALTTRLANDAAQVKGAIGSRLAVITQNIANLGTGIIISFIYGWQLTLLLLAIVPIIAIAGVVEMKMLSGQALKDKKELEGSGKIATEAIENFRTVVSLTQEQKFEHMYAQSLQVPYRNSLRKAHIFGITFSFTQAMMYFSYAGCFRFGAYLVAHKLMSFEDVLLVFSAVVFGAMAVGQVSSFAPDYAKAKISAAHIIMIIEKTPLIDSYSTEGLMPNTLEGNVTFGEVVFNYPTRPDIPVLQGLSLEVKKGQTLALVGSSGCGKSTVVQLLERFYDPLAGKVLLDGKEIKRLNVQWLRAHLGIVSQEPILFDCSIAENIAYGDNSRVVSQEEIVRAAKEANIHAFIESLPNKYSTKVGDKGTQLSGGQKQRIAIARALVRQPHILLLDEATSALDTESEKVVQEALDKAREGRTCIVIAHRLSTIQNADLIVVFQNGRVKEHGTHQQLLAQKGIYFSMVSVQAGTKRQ

[15] = biological target: T3, P-glycoprotein (ABCB1, MDR1) ATPase; assay: Effect on basal ATPase hydrolysis of recombinant human MDR1 expressed in Pichia pastoris measured after 30 mins in presence of NADH by coupled enzyme assay (reference value: 100 +/- 5 %); parameters: scale not given: the % may be the effect or the level left; conditions: recombinant human MDR1 (P-gp) expressed in Pichia pastoris, read-out: Activity
[16] = biological target: P-glycoprotein 1 Abcb1a (Mus musculus); assay: Inhibition of spin-labelled adenine nucleotide interaction with mouse MDR3 P-gp expressed in Escherichia coli BL21 (DE3) assessed as apparent dissociation constant by ESR analysis (reference value: 36.5 +/- 3.6 uM)
[17] = test system: P-glycoprotein 1 Abcb1a (Mus musculus); assay: Inhibition of 2',3'-(2,2,5,5,-tetramethyl-3-pyrroline-l-oxyl-3-carboxylic acid ester)ATP interaction with mouse MDR3 P-gp expressed in Escherichia coli BL21 (DE3) assessed as reduction in ATP binding from 2 to 1 of nucleotide to mol of protein by ESR analysis (reference value: 1.8 +/- 0.1)
[18] = biological target: T2, P-glycoprotein (ABCB1, mouse MDR3) ATPase; assay: Effect on verampil-mediated ATPase hydrolysis of recombinant mouse MDR3 expressed in Pichia pastoris measured after 30 mins in presence of NADH by coupled enzyme assay (reference value: 100 +/- 8 %); parameters: scale not given: the % may be the effect or the level left; conditions: recombinant mouse MDR3 (P-gp) expressed in Pichia pastoris, read-out: Activity
[19] = biological target: T2, P-glycoprotein (ABCB1, mouse MDR3) ATPase; assay: Stimulation of basal ATPase hydrolysis in recombinant mouse MDR3 expressed in Pichia pastoris measured after 30 mins in presence of NADH by coupled enzyme assay (reference value: 100 +/- 7 %); parameters: scale not given: the % may be the effect or the level left; conditions: recombinant mouse MDR3 (P-gp) expressed in Pichia pastoris, read-out: Activity
[20] = biological target: T1, ATP-dependent translocase ABCB1; assay: Inhibition of P-gp overexpressed in human DU145-TxR cells assessed as increase in intracellular compound accumulation after 2.5 hrs in presence of tariquidar by LC-MS/MS analysis; type: cell-based; summary of the method: as §3
[21] = biological target: T3, P-glycoprotein (ABCB1, MDR1) ATPase; assay: Basal ATPase hydrolysis in recombinant human MDR1 expressed in Pichia pastoris measured after 30 mins in presence of NADH by coupled enzyme assay (reference value: 100 +/- 5 %); parameters: scale not given: the % may be the effect or the level left; conditions: recombinant human MDR1 (P-gp) expressed in Pichia pastoris
[22] = biological target: T2, P-glycoprotein (ABCB1, mouse MDR3) ATPase; assay: Stimulation of verampil-mediated ATPase hydrolysis in recombinant mouse MDR3 expressed in Pichia pastoris measured after 30 mins in presence of NADH by coupled enzyme assay (reference value: 100 +/- 8 %); parameters: scale not given: the % may be the effect or the level left; conditions: recombinant mouse MDR3 (P-gp) expressed in Pichia pastoris, read-out: Activity

T1 sequence (P08183 whole entry): as above

Row | Structure (SMILES) | inhibition (INH) [1] | fold change (FC) [2] | fold change (FC) [3] | fold change (FC) [4] | fold change (FC) [5] | fold change (FC) [6] | fold change (FC) [7] | fold change (FC) [8] | fold change (FC) [9] | inhibition (INH) [10] | Activity at 0.5 h [11] | Activity at 0.5 h [12] | Ratio [13] | Activity at 0.5 h [14] | Activity at 0.5 h [15] | Kd [16] | Activity [17] | Activity at 0.5 h [18] | inhibition (INH) [20] | also measured
1 | Cc1cc(C)c(-c2cc(NC(=O)CSCC(=O)N3c4ccccc4CCc4ccccc43)n(-c3ccccc3)n2)cc1C | Active | 353 | 41 | 13 | 3.8 | 530 | 3.7 | 10 | 5 | Active | 50% | 88% | 1 | 62% | 83% | 36.9 µM | 1.8 |  |  | 
2 | Cc1cc(C)c(-c2cc(NC(=O)CSCC(=O)Nc3ccc4ncsc4c3)n(-c3ccccc3)n2)cc1C | Active | 731 | 372 | 12 | 3.7 | 2118 | 34 | 20 | 27 | Active |  |  | 1.2 | 59% | 84% | 25.6 µM | 1.9 | 123% | Active | Activity at 0.5 h [19]: 355%
3 | Cc1cc(C)c(-c2cc(NC(=O)CSc3n[nH]c(C4CC4)n3)n(-c3ccccc3)n2)cc1C | Active | 36 | 11 | 3 | 1 | 101 | 1 | 1 | 1 | Active | 49% | 95% | 1 | 62% |  | 71 µM | 1.9 |  |  | 
4 | Cc1cc(C)c(-c2cc(NC(=O)CSc3cccc(NC(=O)c4cncc(Br)c4)c3)n(-c3ccccc3)n2)cc1C | Active | 236 | 106 | 38 | 11 | 353 | 9.7 | 6.6 | 3.5 | Active | 62% |  | 1.1 | 27% |  | 22.8 µM | 1.7 |  |  | Activity at 0.5 h [19]: 150%; Activity at 0.5 h [21]: 72%
5 | Cc1cc(C)c(-c2cc(NC(=O)CSCC(=O)c3ccc4c(c3)Cc3ccccc3-4)n(-c3ccccc3)n2)cc1C | Active | 34 | 14 | 8 | 2.4 | 37 | 1.3 | 1 | 0.4 | Active |  | 105% | 1.1 | 64% |  | 23.1 µM | 1.7 | 108% |  | Activity at 0.5 h [21]: 69%
6 | Cc1cc(C)c(-c2cc(NC(=O)CSCC(=O)NCc3ccc(F)cc3)n(-c3ccccc3)n2)cc1C | Active | 11 | 5.6 | 4.6 | 1.4 | 16 | 0.5 | 0.3 | 0.2 | Active |  | 143% | 1.3 | 59% | 95% | 25.7 µM | 1.9 | 98% | Active | 
7 | COc1cc(NC(=O)CSCC(=O)Nc2cc(-c3cc(C)c(C)cc3C)nn2-c2ccccc2)cc(OC)c1OC | Active | 3312 | 1116 | 11 | 3.4 | 30286 | 102 | 92 | 300 | Active |  |  | 1.9 | 61% | 89% | 20.1 µM | 1.2 |  | Active | Activity at 0.5 h [22]: 194%
8 | Cc1cc(C)c(-c2cc(NC(=O)CSc3nnc4c(n3)[nH]c3ccccc34)n(-c3ccccc3)n2)cc1C | Active | 125 | 101 | 5 | 1.5 | 125 | 9.2 | 3.4 | 3.4 | Active | 68% | 101% | 1 | 66% | 87% | 24.1 µM | 1.8 |  |  | 
